The record followed here is publication PMC4834983 (Journal of medicinal chemistry, 2015).

For one experiment, the system named is Stat5:Stat5. As to the kind of experiment: Cell-free EMSA, EGF-stimulated NIH3T3/hEGFR nuclear extracts, MGFe probe. In kind it is biochemical, mouse. The note with it: 5 μM, 30 min pre-incubation. The method, boiled down:
(§1)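 Nuclear extracts from EGF-stimulated NIH3T3/hEGFR fibroblasts, containing active Stat1, Stat3 and Stat5, preincubated with 5 μM test compound for 30 min at room temperature. Then incubated 30 min with 32P-labelled probe before EMSA: hSIE (Stat1/Stat3 binding) or MGFe (bovine β-casein element; Stat1/Stat5 binding). STAT:DNA bands quantified as percent of control.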
For orientation: In EMSA bound probe runs differently from free probe, usually more slowly.

For the next experiment, the system named is pStat1. As to the kind of experiment: Immunoblotting, EGF-stimulated NIH3T3/hEGFR fibroblasts. In kind it is cell-based, mouse. Conditions: 5 μM pre-treatment. The method, boiled down: (§2)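 NIH3T3/hEGFR fibroblasts pretreated with or without 5 μM test compound for 3 h, then stimulated with 1 μg/ml EGF for 12 min. Whole-cell lysates, equal total protein, immunoblotted for pStat1/Stat1, pStat5/Stat5 and pErk1/2/Erk1/2.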
A general note: In western blotting, separated proteins are transferred to a membrane and probed.

The test system of experiment [1] is suppressors of cytokine signaling (SOCS)3. As to the kind of experiment: Immunoblotting, U251MG glioma cells. Conditions: 5 μM. Type of experiment: cell-based, human. The method, boiled down:
(§3)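 U251MG cells given 5 μM test compound for 0–24 h. Whole-cell lysates of equal total protein immunoblotted for pErk1/2, Erk1/2, pS-Akt, Akt, pJAK2, JAK2, SOCS3 and PTP1B, with β-actin or GAPDH as loading reference.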

Experiment [2] concerns U251MG subcutaneous tumor xenografts. As to the kind of experiment: Subcutaneous glioma xenograft tumor growth. In kind it is in vivo, mouse. The note with it: 2 mg/kg, oral gavage, 33 days. The method, boiled down: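 Female athymic nude mice, 4 weeks old, injected subcutaneously in the left flank with 7.3 ×10^6 U251MG cells in PBS/matrigel. At 20 days (tumours 170–250 mm3), mice grouped by matched mean tumour size. Dosed 2 mg/kg by oral gavage in 1% DMSO vehicle, three times weekly, for 33 days. Caliper volumes (V = 0.52 × a2 × b) and body weights recorded; paired t test against vehicle.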

The test system of another experiment is pStat5. The experiment is described as follows: Immunoblotting, EGF-stimulated NIH3T3/hEGFR fibroblasts. In kind it is cell-based, mouse. Conditions: 5 μM pre-treatment. The method, boiled down:
as §2

Experiment [3] concerns U251MG cells. The experiment is described as follows: BrdU incorporation assay. In kind it is cell-based, human. Conditions: 5 μM, at 24 h. The method, boiled down:
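U251MG cells on glass coverslips exposed to DMSO or 5 μM test compound for 3–24 h. BrdU (10 micromolar) added for the final 2 h. Fixed in 4% paraformaldehyde for 10 min, stained with anti-BrdU antibody and counterstained with DAPI. Imaged by fluorescence microscopy, and cells counted.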
On the technique in general: Dividing cells build labelled thymidine or BrdU into new DNA.

In the next experiment the target is T1, Stat1:Stat1 (Mus musculus, UniProt P42225).
T1 sequence (P42225 2-749 limits assumed): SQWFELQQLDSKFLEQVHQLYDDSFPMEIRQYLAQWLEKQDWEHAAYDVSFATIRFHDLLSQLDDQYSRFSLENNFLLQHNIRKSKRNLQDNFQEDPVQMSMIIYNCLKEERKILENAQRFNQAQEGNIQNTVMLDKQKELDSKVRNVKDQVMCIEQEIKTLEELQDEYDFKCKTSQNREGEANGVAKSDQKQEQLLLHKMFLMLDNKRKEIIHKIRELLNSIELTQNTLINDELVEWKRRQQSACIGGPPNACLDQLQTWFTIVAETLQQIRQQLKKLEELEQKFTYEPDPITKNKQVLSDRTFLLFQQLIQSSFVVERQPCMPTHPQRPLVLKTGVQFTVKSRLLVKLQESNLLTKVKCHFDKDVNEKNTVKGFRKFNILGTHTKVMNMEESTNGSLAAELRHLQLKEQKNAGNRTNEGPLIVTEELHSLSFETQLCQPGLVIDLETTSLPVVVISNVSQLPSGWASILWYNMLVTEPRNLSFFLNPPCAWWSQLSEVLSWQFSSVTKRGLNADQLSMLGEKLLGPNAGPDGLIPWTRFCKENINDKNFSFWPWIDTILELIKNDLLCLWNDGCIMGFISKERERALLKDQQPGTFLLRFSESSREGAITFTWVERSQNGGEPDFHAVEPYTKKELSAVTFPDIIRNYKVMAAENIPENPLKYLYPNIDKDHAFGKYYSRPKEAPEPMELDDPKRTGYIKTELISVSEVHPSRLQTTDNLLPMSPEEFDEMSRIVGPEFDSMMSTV
As to the kind of experiment: Cell-free EMSA, EGF-stimulated NIH3T3/hEGFR nuclear extracts. Type of experiment: biochemical. Conditions: 5 μM, 30 min pre-incubation. The method, boiled down:
as §1

A further experiment deals with pS-Akt. The experiment is described as follows: Immunoblotting, U251MG glioma cells. The note with it: 5 μM. In kind it is cell-based, human. The method, boiled down:
as §3

Experiment [4] relates to U251MG cells. The experiment is described as follows: Colony survival assay. Type of experiment: cell-based, human. The note with it: 1 μM, treated once. The method, boiled down: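 Cells seeded as single cells at 250 per well and treated once the next day with test compound (0–5 μM) for 72 h. Grown until large colonies were visible: 1 week for NIH3T3, 2 weeks for U251MG. Colonies stained with crystal violet for 4 h and counted.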

With `C/C=C(\C)C(=O)OCC1=C2/C(=C\[C@@]3(C)CC[C@](O)(O3)[C@H](C)C[C@@H]2O)OC1=O` [Compound 22], the “effect on Stat5:Stat5 activity, cell-free EMSA” value with Stat5:Stat5 is reported as “weak effects”. Moreover, in the experiment with pStat1, the “effect on EGF-stimulated pStat1 levels” value was “no effect”. Moreover, the “effect on SOCS3 levels” value in experiment [1] is given as “no effects”. Also, in experiment [2], the “growth of subcutaneous U251MG xenografts” value is reported as “inhibited growth”. The “effect on EGF-stimulated pStat5 levels” value with pStat5 is given as “no effect”. The “cell proliferation measured by BrdU incorporation” value in the experiment on U251MG cells [3] is “significantly impaired”. Moreover, the “effect on Stat1:Stat1 activity, cell-free EMSA” value at Stat1:Stat1 is recorded as “weak effects”. In addition, the “effect on pS-Akt levels” value in the experiment on pS-Akt is given as “no effects”. The U251MG colony formation entry in the experiment on U251MG cells [4] was “completely inhibited”.
